In the RNAGym collection of RNA variant scans (doi:10.1038/s41586-018-0170-7):

B1: tRNA (parent)
chain: GUUCCGUUGGCGUAAUGGUAACGCGUCUCCCUCCUAAGGAGAAGACUGCGGGUUCGAGUCCCGUACGGAACG

Variants of: B1
Assay: yeast fitness, log relative to wild type (ln ratio); higher = fitter; tRNA-Arg(CCU), competitive growth, 37 C, 1 M NaCl
Summary of the method: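 For each genotype, fitness is defined as the natural log of its generation number over the wild type's. The tRNA-Arg(CCU) variant library was on a HIS3 centromeric plasmid in BY4742 with the chromosomal gene removed, and pools were first grown 4 generations in SC-HIS at 30 °C and then ~6.5 generations (~26.5 h) in SC-HIS 1M NaCl at 37 °C. Generations were calculated from OD-scaled log2 output/input frequency, weighted by inverse variance across replicates, using counts from 125 bp paired-end Illumina sequencing.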

| Variant | yeast fitness (ln) |
| --- | --- |
| G1A G6U C46U C66A A70G | -0.225 |
| G1A U2C C27U A43C C46U A70U | -0.072 |
| G1A U2C C27U A43C C46U A70G | -0.0342 |
| G1A U2C C46U | -0.0408 |
| G1A U2C C46U C71U | -0.0165 |
| G1A U2C C66A A70U C71U | -0.0883 |
| G1A G6U C66U C71U | -0.425 |
| G1A U2C C27U A43C A69G A70U C71U | -0.345 |
| G1A U2C A43C C46U C66U A69G A70G | -0.0919 |
| G1A U2C A43C C46U C66U A69G A70U | -0.195 |
| G1A G6U C27U A43C C46U C66A A69G C71U | -0.671 |
| G1A G6U C27U A43C C66A A70U C71U | -0.608 |
| G1A G6U C27U C46U A69G A70U C71U | -0.431 |
| G1A U2C C27U C66U A70G | -0.0715 |
| G1A U2C C27U C66U A70U | -0.108 |
| G1A U2C A43C A69G C71U | -0.202 |
| G1A G6U C27U C66U A69G C71U | -0.295 |
| G1A U2C A69G A70U C71U | -0.321 |
| G1A G6U C27U C66A A70U C71U | -0.369 |
| G1A U2C C27U A43C C46U A69G C71U | -0.167 |
| G1A U2C A43C C46U C66U A69G A70G C71U | -0.417 |

| Variant | yeast fitness (ln) |
| --- | --- |
| G1A U2C C27U C46U A69G C71U | -0.192 |
| G1A U2C C66U A70U C71U | -0.106 |
| G1A G6U C27U C66U A69G A70U | -0.368 |
| G1A G6U C27U C66U A69G A70G | -0.47 |
| G1A U2C C46U C66A A69G A70G C71U | -0.273 |
| G1A U2C C27U C66U A69G A70U C71U | -0.54 |
| G1A U2C C27U A43C C46U C66U A69G A70U C71U | -0.464 |
| G1A G6U C27U C66A A70G C71U | -0.531 |
| G1A G6U C46U C66U A69G C71U | -0.814 |
| G1A U2C C46U C66U C71U | -0.119 |
| G1A U2C C27U A43C C71U | -0.0487 |
| G1A G6U C27U C46U A69G C71U | -0.291 |
| G1A U2C A69G C71U | -0.17 |
| G1A G6U C27U C46U C66A C71U | -0.0536 |
| G1A U2C G6A A43C | -0.0264 |
| G1A U2C G6A A43C A70G C71U | -0.13 |
| G1A U2C A43C C71U | -0.185 |
| G1A G6U C46U C66U A70U | -0.153 |
| G1A G6U C46U C66U A70G | -0.195 |
| G1A U2C A43C C66U A70U C71U | -0.281 |
| G1A G6U C66U A69G C71U | -0.312 |

| Variant | yeast fitness (ln) |
| --- | --- |
| G1A U2C A43C C66A A69G A70G C71U | -0.238 |
| G1A G6U C46U A69G A70U C71U | -0.321 |
| G1A G6U C27U C66A C71U | -0.0761 |
| G1A U2C C46U C66A A70U | -0.0262 |
| G1A G6U C27U A43C C46U C66A A70G C71U | -0.377 |
| G1A U2C C27U A70U | -0.0826 |
| G1A U2C C27U A70G | -0.0624 |
| G1A U2C C27U C46U A70U C71U | -0.155 |
| G1A U2C C27U A43C C46U C66U A69G A70G C71U | -0.2 |
| G1A U2C A43C A69G A70U C71U | -0.29 |
| G1A G6U C27U C66A A69G C71U | -0.388 |
| G1A U2C C46U A70U | -0.0782 |
| G1A U2C C46U A70G | -0.014 |
| G1A U2C A43C C46U C66U A70G C71U | -0.0729 |
| G1A U2C C27U C66U A69G A70G C71U | -0.585 |
| G1A U2C C27U C66U A70G C71U | -0.127 |
| G1A U2C C27U C46U A69G A70U C71U | -0.359 |
| G1A U2C C27U A43C C46U C66U A70G C71U | -0.4 |
| G1A U2C C27U C46U C66U C71U | -0.124 |
| G1A U2C C66U A69G A70U | -0.245 |
| G1A U2C A43C C46U A69G A70G C71U | -0.00408 |

| Variant | yeast fitness (ln) |
| --- | --- |
| G1A G6U C27U A43C C66U A70U C71U | -0.391 |
| G1A U2C C27U A43C C46U A70G C71U | -0.012 |
| G1A G6U C27U A43C C46U C66U A70U | -0.368 |
| G1A G6U C27U A43C C46U C66U A70G | -0.387 |
| G1A U2C A43C C66A A70G C71U | -0.128 |
| G1A U2C A43C C46U A69G C71U | -0.175 |
| G1A U2C A43C C46U C66U A70U C71U | -0.202 |
| G1A G6U C46U A70U C71U | -0.185 |
| G1A G6U C27U A43C C66U A69G A70G | -0.51 |
| G1A G6U C27U A43C C66U A69G A70U | -0.469 |
| G1A U2C C27U A43C C46U C66U A70G | -0.0953 |
| G1A U2C C27U A43C C46U C66U A70U | -0.0712 |
| G1A U2C C27U C46U C66A C71U | -0.12 |
| G1A G6U C27U C46U | -0.207 |
| G1A G6U C66U A70U C71U | -0.278 |
| G1A U2C C27U A43C C46U C66U A69G A70U | -0.218 |
| G1A U2C C27U A43C C46U C66U A69G A70G | -0.112 |
| G1A U2C C27U A43C C66U A69G A70G C71U | -0.21 |
| G1A G6U C46U C66A C71U | 0.0017 |
| G1A U2C C27U A43C C46U A69G A70G | -0.178 |
| G1A U2C C27U A43C C46U A69G A70U | -0.0492 |
